pEC50: −log10 of the molar value. Active and inactive are the calls of the source. No cut-off for these calls is given here.
Assays:
HeLa = experiment: Cytotoxicity against human HeLa cells after 3 days by neutral red dye-based photometric method; format: cell-based; details: 72 h
In short: (§1)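 Uninfected cells run as in the CPE assay (33 °C, 3 days, same media) with compound. Viability by neutral red staining and 540 nm absorbance. CC50 from dose-response curves, triplicate experiments.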

enterovirus D68 [1] = experiment: Antiviral activity against Enterovirus D68 US/MO/14-18947 infected in human A172 cells assessed as inhibition of virus-induced cytopathic effect incubated for 5 mins under shaking condition and measured after 3 days by neutral red dye-based photometric method; format: functional, organism-based; details: Enterovirus D, US/MO/14-18947, A 172
In short: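 A172 cells (DMEM, 10% FBS) grown ~90% confluent, infected with EV-D68 at ~MOI 0.3 in DMEM/2% FBS/30 mM MgCl2 and kept at 33 °C. P/S and compounds added 1 h later. Brief orbital shaking, then 3-day incubation. Neutral red staining with 540 nm absorbance. EC50 from best-fit dose-response curves in triplicate.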

Influenza A virus = experiment: Antiviral activity against Influenza A virus (A/California/07/2009(H1N1)) at 10 uM after 2 days by plaque assay; format: functional, organism-based
[2] = Selectivity index, ratio of CC50 for human SH-SY5Y cells to EC50 for Enterovirus D68 US/MO/14-18947 infected in human SH-SY5Y cells; format: toxicity, cell-based; details: read-out: Ratio CC50/EC50
In short: (§2)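 SH-SY5Y cells grown in 50% DMEM/50% F-12 with 10% FBS and 1% P/S to about 90% confluency, then infected at MOI about 1 in DMEM with 2% FBS and 30 mM MgCl2 at 33 °C. Compounds were added after 1 h. Neutral red staining was read at 540 nm after 3 days. CC50 came from uninfected cells under the same conditions. Values were triplicate dose-response fits, and SI = CC50/EC50.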

SH-SY5Y = experiment: Cytotoxicity against human SH-SY5Y cells after 3 days by neutral red dye-based photometric method; format: cell-based; details: 72 h; in short: as §1
[3] = Selectivity index, ratio of CC50 for human SH-SY5Y cells to EC50 for Enterovirus D68 US/KY/14-18953 infected in human SH-SY5Y cells; format: toxicity, cell-based; details: read-out: Ratio CC50/EC50; in short: as §2
A549 = experiment: Cytotoxicity against human A549 cells after 3 days by neutral red dye-based photometric method; format: cell-based; details: a549, 72 h; in short: as §1
RD [4] = experiment: Inhibition of 2C protein in Enterovirus D68 US/KY/14-18953 infected in human RD cells assessed as reduction of viral RNA synthesis at 1 uM measured at 9 hrs post infection by reagent-based RT-qPCR method relative to control; format: cell-based
In short: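 DNase-treated. 1.2 µg reverse-transcribed with oligo(dT)18. qPCR run 95 °C 10 min, then 40 cycles of 95 °C 15 s/60 °C 60 s, with melt curve. Compared with DMSO control, one-way ANOVA, mean of two experiments ± SD.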

RD [5] = experiment: Inhibition of 2C protein in Enterovirus D68 US/KY/14-18953 infected in human RD cells assessed as reduction of VP1 expression at 1 uM measured at 9 hrs post infection by DAPI-staining based microscopy; format: cell-based
In short: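 Fixed at 9 hpi (4% formaldehyde), 0.2% Triton X-100 permeabilized, blocked with 10% bovine serum. Stained with rabbit anti-VP1 plus Alexa-488 secondary, nuclei with 300 nM DAPI. Confocal microscopy.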

enterovirus D68 [6] = experiment: Antiviral activity against Enterovirus D68 US/MO/14-18949 infected in human RD cells assessed as inhibition of virus-induced cytopathic effect incubated for 5 mins under shaking condition and measured after 3 days by neutral red dye-based photometric method; format: functional, organism-based; details: Enterovirus D, US/MO/14-18949, RD
In short: (§3)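 RD cells seeded one day ahead to ~90% confluence, PBS (Mg/Ca) wash, infected at ~MOI 0.01 with EV-D68 in DMEM/2% FBS/30 mM MgCl2 at 33 °C, 5% CO2. Compounds and 1% P/S added after 1 h. Plates shaken ~5 min, held 3 days, viable cells stained with neutral red (66 µg/ml), A540 read. EC50 from dose-response fits, triplicates.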

enterovirus D68 [7] = experiment: Antiviral activity against Enterovirus D68 US/MO/14-18947 infected in human RD cells assessed as inhibition of virus-induced cytopathic effect incubated for 5 mins under shaking condition and measured after 3 days by neutral red dye-based photometric method; format: functional, organism-based; details: Enterovirus D, US/MO/14-18947, RD; in short: as §3
[8] = Selectivity index, ratio of CC50 for human A172 cells to EC50 for Enterovirus D68 US/MO/14-18947 infected in human A172 cells; format: toxicity, cell-based; details: read-out: Ratio CC50/EC50
In short: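 A172 cells kept in DMEM with 10% FBS and 1% P/S, grown to about 90% confluency, then infected at MOI about 0.3 in DMEM with 2% FBS and 30 mM MgCl2 at 33 °C. After 1 h, P/S and compounds were added. Viable cells were stained with neutral red after 3 days (A540). CC50 came from the same assay without virus. EC50 and CC50 were fitted from triplicate dose-response data, and SI = CC50/EC50.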

[9] = Selectivity index, ratio of CC50 for human RD cells to EC50 for Enterovirus D68 US/IL/14-18956 infected in human RD cells; format: toxicity, cell-based; details: read-out: Ratio CC50/EC50
In short: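 RD cells in DMEM with 10% FBS were infected at about 90% confluency at MOI about 0.01, giving full CPE by 3 days, in DMEM with 2% FBS and 30 mM MgCl2 at 33 °C. Compounds and P/S were added 1 h after infection. Viability was read by neutral red uptake (A540). CC50 came from uninfected cells. Means were from triplicates, and SI = CC50/EC50.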

enterovirus D68 [10] = experiment: Antiviral activity against Enterovirus D68 US/KY/14-18953 infected in human RD cells assessed as inhibition of virus-induced cytopathic effect incubated for 5 mins under shaking condition and measured after 3 days by neutral red dye-based photometric method; format: functional, organism-based; details: Enterovirus D, US/KY/14-18953, RD; in short: as §3
[11] = Selectivity index, ratio of CC50 for human RD cells to EC50 for Enterovirus D68 US/MO/14-18949 infected in RD human cells; format: toxicity, cell-based; details: read-out: Ratio CC50/EC50
enterovirus D68 [12] = experiment: Antiviral activity against Enterovirus D68 US/IL/14-18956 infected in human RD cells assessed as inhibition of virus-induced cytopathic effect incubated for 5 mins under shaking condition and measured after 3 days by neutral red dye-based photometric method; format: functional, organism-based; details: Enterovirus D, US/IL/14-18956, RD; in short: as §3
enterovirus D68 [13] = experiment: Antiviral activity against Enterovirus D68 US/MO/14-18947 infected in human SH-SY5Y cells assessed as inhibition of virus-induced cytopathic effect incubated for 5 mins under shaking condition and measured after 3 days by neutral red dye-based photometric method; format: functional, organism-based; details: Enterovirus D, US/MO/14-18947, SH-SY5Y
In short: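 Virus at ~MOI 1 applied to SH-SY5Y cells (50% DMEM/50% F-12, 10% FBS) at ~90% confluence in DMEM/2% FBS/30 mM MgCl2 at 33 °C. Compounds added after 1 h with 1% P/S, shaken ~5 min, incubated 3 days. Viability read by neutral red uptake (A540). EC50 fitted from dose-response, triplicate.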

RD [14] = experiment: Cytotoxicity against human RD cells after 3 days by neutral red dye-based photometric method; format: cell-based; details: rd, 72 h
A 172 = experiment: Cytotoxicity against human A172 cells after 3 days by neutral red dye-based photometric method; format: cell-based; details: a 172, 72 h; in short: as §1

O=C(NCCN1CCCC1)c1cc(-c2cccs2)nc2ccccc12
CC50 (HeLa): 41700 nM
pEC50 (enterovirus D68 [1]): 6.70
Activity (Influenza A virus): inactive
selectivity ratio [2]: 4660
CC50 (SH-SY5Y): 93300 nM
selectivity ratio [3]: 933
CC50 (A549): 83200 nM
inhibition (RD [4]): > 99%
inhibition (RD [5]): Active
pEC50 (enterovirus D68 [6]): 7.30
pEC50 (enterovirus D68 [7]): 7.22
selectivity ratio [8]: 327
selectivity ratio [9]: 800
pEC50 (enterovirus D68 [10]): 7.22
selectivity ratio [11]: 800
pEC50 (enterovirus D68 [12]): 7.30
pEC50 (enterovirus D68 [13]): 7.70
CC50 (RD [14]): 40000 nM
CC50 (A 172): 65400 nM

— ChEMBL document CHEMBL4387709, “Discovery of Quinoline Analogues as Potent Antivirals against Enterovirus D68 (EV-D68)” (J Med Chem, 2019)
